Experiments:
Trypanosoma cruzi = assay: Trypanocidal activity against Trypanosoma cruzi Tulahuen C2C4 amastigotes infected in rat L6 cells after 4 days; type: functional, organism-based; details: Tulahuen C2C4, L6, 96 h
[1] = Induction of NO release assessed as nitrite level; type: physicochemical
Outline: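 Indirect measurement on a Sievers NOA 280 nitric oxide analyser; compounds dissolved in DMSO (1 mg in 200 µL) and analysed in oxygenated medium. Nitrite anion, the NO degradation byproduct, quantified; result given as IC50.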

[2] = Permeability across basolateral to apical side in human Caco2 cells; type: ADME, cell-based; details: Caco-2, read-out: permeability
Outline: (§1)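 Caco-2 grown 21 days on Transwell filters (seeded 5 × 10⁴ cells/cm²); monolayer integrity checked by TEER and fluorescein, metoprolol, amoxicillin markers. […] compound in HBSS pH 7.4 dosed A→B and B→A, basolateral pH 7.4, 37 °C, orbital shaking 25 rpm. Quantified by HPLC-UV 254 nm (C18, 35 °C, phosphate pH 3.5/acetonitrile 50:50). Papp = (VR·ΔQ/Δt)/(A·C0), using only receiver concentrations under 10% of donor.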

[3] = Efflux ratio of permeability from basolateral to apical side over apical to basolateral side in human Caco2 cells; type: ADME, cell-based; details: Caco-2
Cruzipain = Cruzipain (Trypanosoma cruzi, UniProt P25779); assay: Inhibition of Trypanosoma cruzi cruzain expressed in Escherichia coli M15/DH5alpha using Z-Phe-Arg-AMC as substrate by spectrofluorometry
Outline: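 C-terminally truncated cruzain (0.64 nM) in 50 mM sodium phosphate, 100 mM NaCl, 5 mM EDTA, 5 mM DTT, pH 6.5, preincubated 5 min at room temperature with inhibitor before adding Z-Phe-Arg-AMC. AMC release followed by fluorescence (ex 355, em 460 nm). IC50 by nonlinear regression of activity relative to no-inhibitor control.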

HepG2 = assay: Cytotoxicity against human HepG2 cells after 24 hrs by XTT assay; type: cell-based; details: HepG2, 24 h
Outline: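 Cells kept in DMEM with 10% FCS, penicillin/streptomycin and bicarbonate at 37 °C, 5% CO2; plated at 5 × 10⁴ cells/well 24 h before treatment. Exposed 24 h to […] in DMSO (final 0.44% v/v). After two PBS washes, XTT reagent added for 1 h at 37 °C; OD 450 nm minus 690 nm, normalized to medium-only controls.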

[4] = Permeability across apical to basolateral side in human Caco2 cells; type: ADME, cell-based; details: Caco-2, read-out: permeability; outline: as §1
[5] = Selectivity index, ratio of IC50 for human HepG2 cells to IC50 for Trypanosoma cruzi Tulahuen C2C4; type: toxicity, cell-based; details: read-out: Ratio IC50
Outline: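 SI computed as XTT cytotoxicity IC50 divided by amastigote IC50.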

Cruzipain, sequence (P25779 whole entry, the tested form may be a part): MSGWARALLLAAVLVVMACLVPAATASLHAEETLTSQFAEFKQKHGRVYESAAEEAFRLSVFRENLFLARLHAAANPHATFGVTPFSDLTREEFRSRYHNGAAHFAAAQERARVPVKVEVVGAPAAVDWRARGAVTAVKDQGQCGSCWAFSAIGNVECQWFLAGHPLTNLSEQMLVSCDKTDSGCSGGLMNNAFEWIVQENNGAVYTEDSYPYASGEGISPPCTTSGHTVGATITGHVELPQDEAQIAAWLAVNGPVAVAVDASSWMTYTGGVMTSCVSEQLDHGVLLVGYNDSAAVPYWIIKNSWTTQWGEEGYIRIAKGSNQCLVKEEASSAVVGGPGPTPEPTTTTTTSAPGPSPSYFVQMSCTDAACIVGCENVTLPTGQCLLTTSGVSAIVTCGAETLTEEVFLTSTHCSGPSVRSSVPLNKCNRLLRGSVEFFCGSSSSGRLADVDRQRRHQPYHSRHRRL

SMILES | IC50 (Trypanosoma cruzi) [µM] | IC50 [1] [µM] | Papp B→A [2] [×10⁻⁶ cm/s] | efflux ratio [3] | IC50 (Cruzipain) [µM] | IC50 (HepG2) [µM] | Papp A→B [4] [×10⁻⁶ cm/s] | selectivity ratio [5]
O=C(N/N=C/c1c(-c2ccccc2)no[n+]1[O-])c1ccccc1 | > 100 | 132 | – | – | – | – | – | –
O=C(N/N=C/c1c(-c2ccccc2)no[n+]1[O-])c1ccco1 | 8.12 | 867 | – | – | – | – | – | –
O=C(N/N=C/c1c(-c2ccccc2)no[n+]1[O-])c1ccc(Cl)cc1 | > 100 | 4230 | – | – | – | – | – | –
O=C(N/N=C/c1c(-c2ccccc2)no[n+]1[O-])c1cccc([N+](=O)[O-])c1 | 15.3 | 912 | – | – | – | – | – | –
O=C(N/N=C/c1c(-c2ccccc2)no[n+]1[O-])c1ccc([N+](=O)[O-])cc1 | 2.9 | 110 | 0.52 | 0.63 | 15.1 | 45.5 | 0.82 | 15.7
Cc1c(/C=N/NC(=O)c2ccccc2Nc2ccccc2)no[n+]1[O-] | 5.69 | 124 | – | – | – | – | – | –
Cc1c(/C=N/NC(=O)Cc2ccccc2)no[n+]1[O-] | > 100 | 898 | – | – | – | – | – | –
Cc1c(/C=N/NC(=O)c2cccc([N+](=O)[O-])c2)no[n+]1[O-] | 9.94 | 52 | – | – | – | – | – | –
Cc1c(/C=N/NC(=O)c2ccc(Cl)cc2)no[n+]1[O-] | 14.3 | 56 | – | – | – | – | – | –
O=C(Cc1ccccc1)N/N=C/c1c(-c2ccccc2)no[n+]1[O-] | 9.1 | 33.4 | – | – | – | – | – | –
O=C(Cn1ccnc1[N+](=O)[O-])NCc1ccccc1 [BENZNIDAZOLE] | 1.5 | – | – | – | – | 28.1 | – | 18.7
O=C(N/N=C/c1c(-c2ccccc2)no[n+]1[O-])c1ccc(Br)cc1 | > 100 | 601 | – | – | – | – | – | –
Cc1c(/C=N/NC(=O)c2ccccc2)no[n+]1[O-] | > 100 | 210 | – | – | – | – | – | –
Cc1c(/C=N/NC(=O)c2ccc([N+](=O)[O-])cc2)no[n+]1[O-] | 2.88 | 242 | 37.6 | 0.87 | 11.2 | 80.9 | 43.2 | 28.1
Cc1c(/C=N/NC(=O)c2ccco2)no[n+]1[O-] | 6.7 | 1220 | – | – | – | – | – | –
Cc1c(/C=N/NC(=O)c2ccc(Br)cc2)no[n+]1[O-] | 27.4 | 102 | – | – | – | – | – | –
